# Source: PubChem BioAssay
# hERG protect: hERG rescue from dofetilide block, primary screen, cell-based, CHO-hERG, FluxOR thallium flux, dofetilide IC70 | activation (rescue from dofetilide block), less the hit threshold, % at 10 µM | actives 0.51% (n = 310,000) | dofetilide IC70 present | AID 1511, 2009;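 active means activation above the mean of controls blocked by dofetilide plus 5 SD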;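 further: thallium influx through hERG after potassium depolarization seen as dye fluorescence rise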
# KCC2 mod: KCC2 cotransporter modulators, thallium flux, primary screen, cell-based, HEK293 KCC2, FluoZin-2 fluorescence, MLSMR. Solute carrier family 12 member 5 (Homo sapiens), Q9H2X9. actives 2.2% (n = 190,000). KCC2 cells, thallium flux FluoZin-2 fluorescence. B-score of Tl+ flux slope (higher = more flux/activation; lower = inhibition) at 10 µM;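 active means thallium flux slope and its plate-corrected score both differing from the plate sample mean at a set confidence after two filtering rounds, in either direction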;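 further: slope of fluorescence scaled to starting intensity during 10 to 20 s after thallium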
# KCNQ1 inh: inhibitors of human KCNQ1 channel, primary screen, cell-based, thallium flux, high-throughput | actives 1.3% (n = 310,000) | B-score at 10 µM | CHO-K1 KCNQ1, FluxOR thallium flux fluorescence; hits give high values | Potassium voltage-gated channel subfamily KQT member 1 (Homo sapiens), P51787;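 active means compounds whose thallium flux B-score, printed positive for inhibition, exceeds three library SD while starting fluorescence stays within three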;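 further: channel opened by potassium depolarization with thallium stimulus after 20 min compound exposure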
# Target sequence (P51787 whole entry, looked up): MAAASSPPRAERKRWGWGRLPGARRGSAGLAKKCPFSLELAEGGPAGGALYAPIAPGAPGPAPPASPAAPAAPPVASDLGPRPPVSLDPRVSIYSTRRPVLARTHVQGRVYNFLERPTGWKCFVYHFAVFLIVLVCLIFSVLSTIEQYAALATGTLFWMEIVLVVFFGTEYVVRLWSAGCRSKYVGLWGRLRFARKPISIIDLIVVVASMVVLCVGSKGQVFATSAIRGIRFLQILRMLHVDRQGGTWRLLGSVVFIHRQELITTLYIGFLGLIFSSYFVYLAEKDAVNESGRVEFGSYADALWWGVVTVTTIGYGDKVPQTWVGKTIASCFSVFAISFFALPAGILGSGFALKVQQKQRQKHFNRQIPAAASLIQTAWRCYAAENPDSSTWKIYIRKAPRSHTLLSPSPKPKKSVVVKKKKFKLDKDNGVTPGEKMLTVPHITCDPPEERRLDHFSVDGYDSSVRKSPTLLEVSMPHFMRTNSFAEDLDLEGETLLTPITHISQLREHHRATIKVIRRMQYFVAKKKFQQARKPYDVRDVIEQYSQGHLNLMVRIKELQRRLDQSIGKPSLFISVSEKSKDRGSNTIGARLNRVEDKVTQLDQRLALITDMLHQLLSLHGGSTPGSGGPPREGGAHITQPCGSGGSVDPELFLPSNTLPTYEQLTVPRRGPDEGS
# KCNK3 block: human KCNK3 channel inhibitors, primary screen, CHO cells, FluxOR thallium flux, B-score | Potassium channel subfamily K member 3 (Homo sapiens), O14649 | FluxOR fluorescence; hits give low values | B-score at 10 µM | actives 0.84% (n = 340,000);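 active means B-score under library mean minus 4 SD, starting fluorescence ratio at most library mean plus 5 SD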;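 further: more negative B-score means stronger inhibition of thallium flux through KCNK3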
# KCNK9 inh: KCNK9 potassium channel inhibitors, primary screen, HEK293 cells, thallium flux. FluxOR thallium flux fluorescence; hits give low values. AID 488922, 2010. B-score at 10 µM. actives 1.2% (n = 310,000). Potassium channel subfamily K member 9 (Homo sapiens), Q9NPC2;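 active means ratio B-score over 3 SD below the library mean, with starting fluorescence within 5 SD of its mean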;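 further: negative B-score means less thallium flux so channel inhibition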
# KCNQ1 act: potentiators or activators of KCNQ1 channel, primary screen, cell-based, thallium flux, high-throughput; B-score at 10 µM; actives 0.35% (n = 310,000); AID 2648, 2010; Potassium voltage-gated channel subfamily KQT member 1 (Homo sapiens), P51787; CHO-K1 KCNQ1, thallium flux FluxOR fluorescence; hits give high values;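 active means fluorescence ratio B-score, a plate-corrected score, at least three library SD, with initial intensity B-score within 5 SD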
#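 Test system: CHO-K1 cells stably expressing KCNQ1 / Medium: assay buffer / Also added: depolarizing K+/Tl+ stimulus, K2SO4 and Tl2SO4 each 12.5 mM in 5x stock / Incubation: 90 min dye loading and 20 min compound exposure, both at room temperature / Signal: thallium influx via FluxOR fluorescence, kinetic imaging / Evaluation: B score of baseline-normalized fluorescence ratio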
# Numbers stand for hits; n = inactive; x = no result given. Most compounds without a hit are left out; they make up all but 4.1% or so of the library.
SMILES,hERG protect,KCC2 mod,KCNQ1 inh,KCNK3 block,KCNK9 inh,KCNQ1 act
CC(Sc1nnc2ccccn12)C(N)=O (stereo not given),5.0,n,n,n,n,n
Cc1ccc2nc(NC(=O)C3CCN(S(=O)(=O)c4cc([N+](=O)[O-])ccc4Cl)CC3)sc2c1,n,n,9,n,n,n
Cc1ccc(C(=O)c2cccc(N)c2)cc1C,n,n,n,n,n,n
COc1ccc(Cl)cc1NS(=O)(=O)c1c(C)[nH]c(=O)[nH]c1=O,n,x,n,n,n,n
Cc1cccc(C(=O)NCC(=O)N2CCN(S(=O)(=O)c3cc(C)ccc3C)CC2)c1,n,x,n,n,n,n
CCOC(=O)c1cc(CC)sc1NC(=O)Cc1ccccc1,n,x,n,n,-7.65,n
CCOC(=O)C1=C(C)N=c2s/c(=C\c3ccncc3)c(=O)n2C1c1ccc2c(c1)OCO2 (stereo not given),n,n,8,n,n,n
CCN(CC)C(=S)NC(=O)c1ccc(OC)c(Br)c1,n,96.2,n,n,n,8
CCN(CC)c1ccc(/C=N/NC(=O)CNC(=O)C2COc3ccccc3O2)c(O)c1 (stereo not given),n,x,n,n,n,n
CCCCN(C(=O)CCCc1nc2ccccc2s1)c1c(N)n(CC(C)C)c(=O)[nH]c1=O,x,x,x,n,x,x
O=C(NNC(=S)Nc1ccc(F)cc1)c1ccccc1OC(F)F,n,n,n,n,n,n
CCN(CC)c1ccc2nc3ccc(N)cc3[n+](-c3ccccc3)c2c1,x,x,x,-9.2,x,x
Cc1nc(NCCc2ccc(S(N)(=O)=O)cc2)c2c(C)c(C)sc2n1,n,20.9,n,n,n,n
CCCCNC(=S)NC(=O)c1ccc([N+](=O)[O-])cc1,n,21.1,n,n,n,10
O=C(/C=C/c1ccc(O)cc1)c1ccccc1,n,n,n,n,n,n
Cc1cc(C)nc(SCc2nnc(SCC(=O)Nc3nc(-c4ccccc4)cs3)n2-c2ccccc2)n1,6.5,n,n,n,n,n
CS(=O)(=O)N(CC(=O)NCCSCc1ccccc1)c1ccccc1F,n,x,n,n,n,n
Cc1nc(C(=O)NCC(=O)c2ccc(Cl)cc2)c(C(F)(F)F)o1,n,n,n,n,n,n
CCN(CC1CCCO1)C(=O)C1CCN(C2CCN(Cc3ccccc3C)CC2)CC1 (stereo not given),n,x,n,n,n,n
CN(CC(=O)Nc1ccc(Br)cc1)Cc1ccccc1,n,x,n,n,-6.81,n
O=C(Nc1ccccc1F)Nc1ccc([N+](=O)[O-])cc1Cl,n,n,8,n,n,n
CC(C)(C)c1ccc(-c2cc(C(=O)NNC(=O)Nc3ccccc3)c3ccccc3n2)cc1,n,n,n,-10.2,n,n
CCOC(=O)N1CCN(C(=O)CCCn2c(=S)[nH]c3ccccc3c2=O)CC1,n,n,n,n,n,n
Cc1[nH]n(-c2cccc3ccccc23)c(=O)c1/C=N/c1sc2c(c1C#N)CCC2,n,26.2,n,n,n,11
COc1ccc(NC(=O)CN(C)C(=O)C2(c3ccccc3)CCCC2)cc1,x,x,x,n,x,x
SMILES,hERG protect,KCC2 mod,KCNQ1 inh,KCNK3 block,KCNK9 inh,KCNQ1 act
CC(C)(C)c1ccc(C(CC(=O)O)NC(=O)Cc2ccccc2)cc1 (stereo not given),n,x,n,n,n,n
COc1cc(NC(=S)N2CCC(C(O)(c3ccccc3)c3ccccc3)CC2)cc(OC)c1,n,n,n,n,n,23
O=C(CN1C(=O)c2cccnc2Oc2ccc(Cl)cc21)Nc1ccccc1F,n,x,n,n,-6.75,n
COc1ccc(CN(C(=O)c2nsc(Cl)c2Cl)C(C(=O)NC2CCCCC2)c2ccc(OC)cc2)cc1 (stereo not given),n,n,n,n,n,n
CCOC(=O)CSc1cc(CSc2ccccc2)nc(-c2ccccc2)n1,n,x,n,n,-6.7,n
COC(=O)c1ccc(NC(=S)NC(=O)c2cc(-c3ccccc3)nc3ccccc23)cc1,6.2,6,n,n,n,29
Cc1ccc(CN(C)C(=O)CSc2nnc3n2CCCCC3)c(C)c1,x,x,x,n,x,x
Cc1cc(Cl)ccc1NC(=S)NCc1ccc(Cl)cc1,n,n,n,n,n,n
S=C(NCc1ccccc1)Nc1cccc2cnccc12,n,x,n,n,n,n
O=C(COC(=O)C1CCC(=O)N1)Nc1ccc(Oc2ccccc2)cc1 (stereo not given),33.3,n,n,n,n,n
Cn1nc(C(F)(F)F)c(/C=N/OC(=O)c2ccccc2)c1SCc1ccccc1Cl,n,n,n,n,-7.89,n
O=C(NCC(c1ccco1)N1CCCCC1)c1cccc(S(=O)(=O)Nc2ccc(F)cc2)c1 (stereo not given),x,x,x,n,x,x
S=C(Nc1ccccc1Oc1ccccc1)Nc1cccc(Cl)c1Cl,n,31.2,n,n,n,n
CCOC(=O)C1=C(c2ccccc2)OC(N)=C(C#N)C1c1ccc(Br)s1 (stereo not given),n,n,n,n,-7.34,n
O=[N+]([O-])c1cccc(/C=N\N2CCN(Cc3ccccc3Cl)CC2)c1,n,n,6,n,n,n
CC(=O)Nc1ccc(N=Cc2nc(-c3ccc(C)cc3)oc2O)cc1,n,n,n,n,-6.85,n
COc1cccc(NC(=S)NNC(=O)c2ccccc2OC(F)F)c1,n,n,n,n,n,n
CCCCN1CC(=O)N2[C@H]3c4ccccc4OC[C@@H]3[C@H](c3ccccc3)[C@]2(C)C1=O,x,x,x,n,x,x
Oc1c(C(Nc2cccc(C(F)(F)F)c2)c2ccncc2)ccc2cccnc12 (stereo not given),n,n,13,n,n,n
CCOC(=O)[C@@H]1[C@H]2COc3cc(OC)ccc3[C@@H]2N2C(=O)N(c3ccc(Cl)cc3)C(=O)[C@@]12C,n,x,n,n,n,n
CN(C(=O)C1CCC(CNS(=O)(=O)c2cccc3cccnc23)CC1)C1CCCCC1 (stereo not given),n,x,n,n,n,n
COC(=O)c1sc(=S)n(Cc2ccccc2)c1C,n,n,n,n,n,n
O=C(Cn1nc(Cc2ccncc2)c2ccccc2c1=O)N1CCc2ccccc2C1,x,-3.68,x,n,x,x
